Here are results for four compounds from ChEMBL document CHEMBL1121729, “N*-N*-S* tridentate ligand system as potential antitumor agents” (1981).

For orientation: T/C means the result in the treated group divided by that in the control group, in per cent. By inhibition is commonly meant the change of the read-out against control, counted positive when it falls.

For experiment [1], the system named is P388. Briefly: Change in body weight of P-388 lymphocytic leukemia implanted CDF1 mice to that of control when 100 mg/kg compound administered; T/C= 3.3/1.3. Format: functional, Mus musculus. Summed up: (§1)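 CDF1 mice given 10^6 P-388 lymphocytic leukemia cells ip on day 0; drug given ip as a suspension in klucel or in saline plus Tween 80 on days 1, 5 and 9, starting 24 h after tumor transplantation; six mice per group. Read-outs are treated/control (T/C, %) and body weight change in g as treated/control.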

In experiment [2] the test system is P388. Briefly: Antitumor activity against P-388 lymphocytic leukemia implanted CDF1 mice to that of control when 400 mg/kg compound administered. Format: functional, Mus musculus. A digest of the protocol:
as §1

The subject of experiment [3] is P388. Briefly: Change in body weight of P-388 lymphocytic leukemia implanted CDF1 mice to that of control when 200 mg/kg compound administered; T/C= 2.1/1.3. Format: functional, Mus musculus. Summed up:
as §1

Experiment [4] has as its system P388. Description: Antitumor activity against P-388 lymphocytic leukemia implanted CDF1 mice to that of control when 200 mg/kg compound administered. Format: functional, Mus musculus. A digest of the protocol:
as §1

In experiment [5] the test system is P388. Briefly: Change in body weight of P-388 lymphocytic leukemia implanted CDF1 mice to that of control when 400 mg/kg compound administered; T/C= 0.8/1.3. Format: functional, Mus musculus. Summed up:
as §1

Experiment [6] has as its system P388. Description: Antitumor activity against P-388 lymphocytic leukemia implanted CDF1 mice to that of control when 100 mg/kg compound administered. Format: functional, Mus musculus. A digest of the protocol: as §1
Experiment [7] concerns P388. Briefly: Change in body weight of P-388 lymphocytic leukemia implanted CDF1 mice to that of control when 100 mg/kg compound administered; T/C= -0.2/1.3. Format: functional, Mus musculus. Summed up: as §1
In experiment [8] the test system is P388. Briefly: Change in body weight of P-388 lymphocytic leukemia implanted CDF1 mice to that of control when 200 mg/kg compound administered; T/C= 1/1.3. Format: functional, Mus musculus. Summed up:
as §1

The subject of experiment [9] is P388. Briefly: Antitumor activity against P-388 lymphocytic leukemia implanted CDF1 mice to that of control when 400 mg/kg compound administered; toxic. Format: functional, organism-based. Further details: dose 400 mg/kg. As to conditions: Mus musculus. A digest of the protocol:
as §1

In experiment [10] the test system is P388. Description: Change in body weight of P-388 lymphocytic leukemia implanted CDF1 mice to that of control when 400 mg/kg compound administered; T/C= -2.5/5. Format: functional, Mus musculus. Summed up: as §1
Experiment [11] has as its system P388. Briefly: Change in body weight of P-388 lymphocytic leukemia implanted CDF1 mice to that of control when 100 mg/kg compound administered; T/C= 1.5/5. Format: functional, Mus musculus. Summed up: as §1
For experiment [12], the system named is P388. Description: Change in body weight of P-388 lymphocytic leukemia implanted CDF1 mice to that of control when 200 mg/kg compound administered; T/C= 1.1/5. Format: functional, Mus musculus. A digest of the protocol:
as §1

The test system of experiment [13] is L1210. Briefly: Growth inhibition of cultured L-1210 cells after 48-h exposure to compound at 1.6 x 10E-8 M/mL in trail 2. Format: functional. As to conditions: Mus musculus, L1210, 48 h.
Experiment [14] concerns P388. Briefly: Change in body weight of P-388 lymphocytic leukemia implanted CDF1 mice to that of control when 200 mg/kg compound administered; T/C=1.5/0.5. Format: functional, Mus musculus. Summed up:
as §1

The subject of experiment [15] is P388. Description: Change in body weight of P-388 lymphocytic leukemia implanted CDF1 mice to that of control when 400 mg/kg compound administered; T/C= -0.8/5. Format: functional, Mus musculus. A digest of the protocol:
as §1

Experiment [16] concerns L1210. Description: Growth inhibition of cultured L-1210 cells after 48-h exposure to compound at 4 x 10E-9 M/mL in trail 2. The conditions noted are these: Mus musculus, L1210, 48 h. Format: functional.
Experiment [17] deals with Sarcoma-180. Description: Growth inhibition of cultured Sarcoma 180 cells after 48-h exposure to compound at 1.6 x 10E-8 M/mL in trail 2. Format: functional. As to conditions: Mus musculus, Sarcoma-180, 48 h.
The test system of experiment [18] is Sarcoma-180. Description: Growth inhibition of cultured Sarcoma cells after 48-h exposure to compound at 4 x 10E-9 M/mL in trail 2. Format: functional. The conditions noted are these: Mus musculus, Sarcoma-180, 48 h.
Experiment [19] concerns P388. Briefly: Change in body weight of P-388 lymphocytic leukemia implanted CDF1 mice to that of control when 100 mg/kg compound administered; T/C=1.5/0.5. Format: functional, Mus musculus. A digest of the protocol:
as §1

The test system of experiment [20] is Sarcoma-180. Briefly: Growth inhibition of cultured Sarcoma 180 cells after 48-h exposure to compound at 1.6 x 10E-8 M/mL in trail 1. Format: functional. As to conditions: Mus musculus, Sarcoma-180, 48 h.
Experiment [21] relates to Sarcoma-180. Briefly: Growth inhibition of cultured Sarcoma cells after 48-h exposure to compound at 4 x 10E-9 M/mL in trail 1. Format: functional. The conditions noted are these: Mus musculus, Sarcoma-180, 48 h.
Experiment [22] relates to L1210. Description: Growth inhibition of cultured L-1210 cells after 48-h exposure to compound at 4 x 10E-9 M/mL in trail 1. Format: functional. The conditions noted are these: Mus musculus, L1210, 48 h.
Experiment [23] has as its system L1210. Description: Growth inhibition of cultured L-1210 cells after 48-h exposure to compound at 1.6 x 10E-8 M/mL in trail 1. Format: functional. As to conditions: Mus musculus, L1210, 48 h.

Each structure is given as a SMILES string.

Turning to `CN(C)C(=S)c1cccc(-c2ccccn2)n1`, the figures for the Change in weight in the experiment with P388 [1], with P388 [3] and in the experiment with P388 [5] were 3.3, 2.1 and 0.8, respectively. Moreover, the T/C with P388 [2] worked out at 91%; in the experiment on P388 [4] it was 95%; with P388 [6], 95%.
On to `C/N=C(/S)c1cccc(-c2ccccn2)n1`, for which the Change in weight in the experiment with P388 [7] is -0.2; in the experiment on P388 [8] it was 1. For the same compound, the T/C is 83% in the experiment on P388 [4], “Toxic” in the experiment with P388 [9] and 91% in the experiment with P388 [6].
As to `NC(=S)c1ccc2ccc3cccnc3c2n1`, the Change in weight was -2.5 in the experiment on P388 [10], 1.5 in the experiment with P388 [11] and 1.1 in the experiment on P388 [12]. Besides, the figures for the T/C in the experiment on P388 [2], in the experiment on P388 [4] and in the experiment with P388 [6] were 112%, 106% and 100%, respectively.
Consider `NC(=S)c1cccc(-c2ccccn2)n1`, for which the inhibition at 0.016 µM came out at 93% in the experiment with L1210 [13], 60% in the experiment on Sarcoma-180 [17], 85% in the experiment on Sarcoma-180 [20] and 95% in the experiment on L1210 [23]. In addition, the results for the Change in weight in the experiment on P388 [14], in the experiment on P388 [15] and in the experiment on P388 [19] were 1.5, -0.8 and 1.5, respectively. In addition, the inhibition at 0.004 µM is 32% in the experiment on L1210 [16], 10% with Sarcoma-180 [18], 35% in the experiment on Sarcoma-180 [21] and 51% in the experiment on L1210 [22]. Also, the T/C with P388 [2] is recorded as 143%; with P388 [4], 125%; in the experiment on P388 [6], 112%.
